CSN deneddyl inh: blocks human CSN-mediated cullin deneddylation. inhibition, % at 12.5 µM. AID 651999. Purified CSN, SCF-Nedd8-OG deneddylation, fluorescence polarization. 0.38% of 360,000 active;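 active = pattern-corrected inhibition above about 35%, with an unprinted fluorescence ratio check between 0.5 and 1.5, limit read from the data, passing the limit was not always enough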
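assay system = purified human Csn5 enzyme expressed in HEK293T cells | amount = 0.24 nM enzyme | buffer or medium = Tris/NaCl/DTT buffer, pH 7.5 | reagent = 10 nM SCFSkp2-Nedd8OG | compound = one concentration, 12.5 µM, 0.25% DMSO | times = 90 min reaction at room temperature | signal = FP | read-out basis = % inhibition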
TPT1 inhibitor: C. albicans TPT1 enzyme inhibition | 0.81% of 300,000 active | recombinant caTPT1, FP RNA substrate dephosphorylation | inhibition, % at 5 µM;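 active = inhibition above the mean of all tested compounds plus 3 SD, set per screening campaign, cut at about 24% in these data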
IDE act: IDE (human) activation, cell-based. HEK cells, FAbeta-B cleavage, fluorescence polarization; 0% vehicle, 100% cell-free pure enzyme wells. P14735. activation, % at 5.96 µM. 0.073% of 340,000 active;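 active = activation above the mean of all tested compounds plus 3 SD, set per screening campaign, cut at about 17% in these data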
HNF4A DNA FP: change in binding of human HNF4 alpha to DNA; HNF4a-FITC DNA binding, fluorescence polarization, 1 h; activity change, % at 10 µM; 0.3% of 360,000 active; in the data active = activity change above about 30%, passing the limit was not always enough
IDE cell inh: inhibits human insulin-degrading enzyme in HEK cells; P14735; FAbetaB cleavage, fluorescence polarization; inhibition, % at 5.59 µM; 0.41% of 320,000 active; AID 434962;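 active = percent inhibition above the average of all tested compounds plus 3 SD, set per screening campaign, cut at about 16% in these data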;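 note: IDE supplied by intact live HEK cells; FP after avidin binding of uncleaved biotin substrate so inhibition keeps polarization high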
Rpn11 block: inhibitors of human proteasome Rpn11; human 26S proteasome, Ub4-pepOG fluorescence polarization; 20S core pre-blocked with epoxomicin; inhibition, % at 20 µM; 0.59% of 360,000 active; AID 588493;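 active = inhibition at 20 µM, scaled to each plate's controls, above about 33%, limit read from the data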
CSN5 deneddyl: Csn5 (human) deneddylation inhibition, single-concentration validation. shares compounds with CSN deneddyl inh. Csn5 deneddylation of SCF-Nedd8OG, fluorescence polarization, 90 min. inhibition, % at 16.6 µM. 62% of 540 active; in the data active = inhibition above about 50%
MMP-2 counter: MMP-2 (human) inhibition, counter-screen for CSN hits; shares compounds with CSN deneddyl inh; recombinant MMP-2, FRET substrate fluorescence, 60 min; inhibition, % at 16.6 µM; 33% of 540 active;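 active = corrected plate-normalized z-score of 5 or more, or -5 or less, or inhibition of 15% or more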
Target sequence (P08253 whole entry, looked up): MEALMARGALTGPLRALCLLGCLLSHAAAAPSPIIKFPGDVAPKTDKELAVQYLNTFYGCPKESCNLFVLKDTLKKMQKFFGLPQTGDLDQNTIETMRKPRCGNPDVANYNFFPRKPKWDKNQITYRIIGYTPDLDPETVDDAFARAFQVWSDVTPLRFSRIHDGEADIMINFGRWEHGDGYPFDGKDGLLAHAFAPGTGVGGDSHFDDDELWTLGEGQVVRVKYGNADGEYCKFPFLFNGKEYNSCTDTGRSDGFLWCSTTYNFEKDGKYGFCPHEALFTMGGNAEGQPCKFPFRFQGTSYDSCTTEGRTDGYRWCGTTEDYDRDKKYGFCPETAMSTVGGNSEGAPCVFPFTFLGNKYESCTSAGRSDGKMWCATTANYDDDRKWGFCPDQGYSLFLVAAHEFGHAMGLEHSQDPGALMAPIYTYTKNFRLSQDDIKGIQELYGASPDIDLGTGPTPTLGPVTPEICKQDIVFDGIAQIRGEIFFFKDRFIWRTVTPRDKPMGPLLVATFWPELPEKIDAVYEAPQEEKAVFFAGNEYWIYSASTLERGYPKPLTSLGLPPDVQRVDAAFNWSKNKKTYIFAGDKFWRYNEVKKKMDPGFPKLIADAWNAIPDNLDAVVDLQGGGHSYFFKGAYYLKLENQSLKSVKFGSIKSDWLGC
Thrombin counter: counter-screen for CSN deneddylation inhibitors: bovine thrombin inhibition | shares compounds with CSN deneddyl inh | bovine thrombin cleavage of Ub4-pepOG, fluorescence polarization | inhibition, % at 16.6 µM | 49% of 540 active;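 active = inhibition at or above a set limit, with a fluorescence interference ratio between 0.5 and a set maximum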
A number is an active result; i = inactive; nt = no result given; + = active, no number. The list is not random: actives were taken first. Their share in the collection is about 1.7%.

SMILES | CSN deneddyl inh | TPT1 inhibitor | IDE act | HNF4A DNA FP | IDE cell inh | Rpn11 block | CSN5 deneddyl | MMP-2 counter | Thrombin counter
CCN(CC)CCNc1nc(-c2ccccc2)c2c(c1C#N)CC(C)(C)OC2 | i | i | i | i | i | i | nt | nt | nt
COc1ccc(C)cc1S(=O)(=O)N(CC(=O)N1CCOCC1)c1cc(C)cc(C)c1 | i | i | i | i | i | i | nt | nt | nt
C=CCn1c(O)c(N=Nc2ccccc2)c2ccccc21 | i | i | i | i | i | i | nt | nt | nt
Cc1ccc(CN2C(=O)N/C(=C/c3ccc(-c4ccc(C(=O)O)cc4)o3)C2=O)cc1 | i | i | i | i | i | i | nt | nt | nt
CCCCCCCCCCCCCCCC(O)C(N)CO (stereo not given) | 53 | i | i | 47 | i | i | i | i | i
C=CCn1c(O)c(N=Nc2ccccc2O)c2ccccc21 | 47 | nt | i | 84 | i | nt | + | i | 33
O=C(NCc1cc(C(F)(F)F)ccc1Cl)c1cccc2c1C(=O)c1ccc(N3CCC(N4CCCCC4)CC3)cc1S2(=O)=O | 81.6 | nt | nt | 139.6 | nt | nt | i | i | 45.6
COc1ccc(/C=C/c2onc(C)c2S(=O)(=O)N2CCC(C(=O)N3CCC(C)CC3)CC2)cc1 | i | i | i | i | i | i | nt | nt | nt
N#Cc1c(NC(=O)CSc2ncnc3sccc23)oc(-c2ccco2)c1-c1ccco1 | 51.3 | i | i | i | i | i | 63.7 | i | i
O=C(O)COc1ccccc1C=NNc1ccc([N+](=O)[O-])cc1S(=O)(=O)Nc1ccc(Cl)cc1 | i | nt | i | i | i | i | nt | nt | nt
CCOc1ccc(N=Nc2ccc(O)c3ncccc23)cc1 | i | nt | i | i | nt | i | nt | nt | nt
CNc1ccc(Br)cc(C(=O)/C=C/c2ccc3c(c2)OCO3)c1=O | 44 | i | i | i | i | i | 71 | i | 20
O=c1[nH]c(Nc2ccc(F)cc2)cc2ccccc12 | 35 | i | i | i | i | i | 73 | i | i
O=C1NC(=Nc2ccc(O)cc2)S/C1=C\C=C\c1ccco1 | 48 | i | i | i | i | i | 92 | i | i
CCCCC[C@H](O)/C=C/[C@H]1CCC(=O)[C@@H]1CCCCCCC(=O)N1CCCCC1CO (stereo not given in full) | i | i | i | i | i | i | nt | nt | nt
Nc1ccc(Cn2ccc3c4c(N)nc(N)nc4ccc32)cc1 | 39.4 | nt | i | i | nt | i | 93.4 | i | i
O=C(N/N=C/c1cc(Br)c(Br)o1)c1ccc2c(c1)OCCO2 | 40 | i | i | i | i | i | 66 | i | i
Cc1cccc(-c2nnn3c2nc(NCCc2ccc(S(N)(=O)=O)cc2)c2ccccc23)c1 | i | i | i | i | i | i | nt | nt | nt
CCCn1c(=N)n(CC(=O)c2ccc([N+](=O)[O-])cc2)c2ccccc21 | i | i | i | i | i | i | nt | nt | nt
COc1ccc(N2CCN(C(=O)COC(=O)CCc3ccccc3OC)CC2)cc1 | i | i | i | i | i | i | nt | nt | nt
CCc1ccc(/C=C2/SC(N3CCOCC3)=NC2=O)cc1 | i | i | i | i | i | i | nt | nt | nt
O=C1/C(=C/c2ccc(O)c(O)c2)SC(=S)N1Nc1ccccc1 | 54 | nt | i | i | nt | nt | i | 18 | 54
COc1ccc(OC)c(N2C(=O)[C@@H]3C(c4ccccc4Cl)=NO[C@@H]3C2=O)c1 | 40 | i | i | i | i | i | 69 | i | i
COc1cc(NC(=O)c2cccnc2)ccc1-c1cc2ccccc2oc1=O | nt | i | nt | nt | i | nt | nt | nt | nt
O=C(O)CCCN1C(=O)/C(=C\c2ccco2)SC1=S | 41.5 | nt | i | i | nt | i | 94.4 | 29.8 | i
O=C1/C(=C/c2ccc([N+](=O)[O-])cc2)Oc2cc(O)ccc21 | i | nt | i | i | nt | i | nt | nt | nt
CCCCn1c(NS(=O)(=O)c2ccc(C)cc2)c(S(=O)(=O)c2ccccc2)c2nc3ccccc3nc21 | 69 | i | i | i | i | i | 101 | i | i

Assay outcomes (PubChem)
